Reference: PMC10809365 (ACS Omega, 2024)

How the values were obtained:
AbDapE-SeMet = AbDapE-SeMet (Acinetobacter baumannii, UniProt A3M8H2); assay: Thermal shift assay, AbDapE-SeMet; assay type: binding; conditions: 6 μM AbDapE-SeMet + 10× dye
In short: (§1)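 SYPRO Orange thermal melt at 10× dye in 50 mM HEPES pH 7.5, 10 µL triplicates. Protein is 16 µM for native AbDapE and 6 µM for SeMet AbDapE, with DMSO kept below 5%. Tm comes from the negative first derivative of the melting curves, further differentiated to the third derivative. Ki is calculated from Tm plotted against log[test compound] using a derived van't Hoff equation.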

AbDapE [1] = molecular target: T1, AbDapE (Acinetobacter baumannii, UniProt A3M8H2); assay: Thermal shift assay, AbDapE native; assay type: binding; conditions: 16 μM AbDapE + 10× dye
In short: as §1

AbDapE [2] = molecular target: T1, AbDapE; assay: DapE ninhydrin enzyme inhibition assay, AbDapE; assay type: biochemical; conditions: kinetic assays, modified ninhydrin assay
In short: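 Purified His-tag-cleaved AbDapE at 8 nM final in 50 mM HEPES pH 7.5, 30 °C. Test compound (DMSO, 5% final) is preincubated with enzyme for 10 min before 2 mM N6-methyl-L,L-SDAP. After 10 min, heat to 100 °C for 1 min, chill, add 2% ninhydrin, 80 °C for 15 min, then read A570.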

HiDapE [3] = molecular target: T2, HiDapE (Haemophilus influenzae, UniProt P44514); assay: Thermal shift assay, HiDapE; assay type: binding
T2 sequence (P44514 1-377): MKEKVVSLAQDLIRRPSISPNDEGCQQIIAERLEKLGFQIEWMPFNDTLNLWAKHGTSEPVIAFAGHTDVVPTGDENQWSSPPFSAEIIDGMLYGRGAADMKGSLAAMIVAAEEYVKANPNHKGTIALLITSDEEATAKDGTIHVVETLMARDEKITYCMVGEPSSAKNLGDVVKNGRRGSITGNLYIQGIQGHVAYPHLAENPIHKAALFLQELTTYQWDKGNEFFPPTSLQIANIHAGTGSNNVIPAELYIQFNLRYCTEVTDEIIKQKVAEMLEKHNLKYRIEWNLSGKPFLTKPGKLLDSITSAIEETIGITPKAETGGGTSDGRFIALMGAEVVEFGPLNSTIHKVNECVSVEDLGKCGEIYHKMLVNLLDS

HiDapE [4] = molecular target: T2, HiDapE; conditions: read-out: HiDapE IC50 (sulfate); previously published enzyme inhibition; cited from earlier work
[5] = 0.001 mM Li2SO4, 200 nM HiDapE + 10× dye
[6] = 0.005 mM Li2SO4, 200 nM HiDapE + 10× dye
[7] = 0.1 mM Li2SO4, 200 nM HiDapE + 10× dye
[8] = 0.5 mM Li2SO4, 200 nM HiDapE + 10× dye
[9] = 1 mM Li2SO4, 200 nM HiDapE + 10× dye
[10] = 5 mM Li2SO4, 200 nM HiDapE + 10× dye
[11] = 10 mM Li2SO4, 200 nM HiDapE + 10× dye
[12] = 30 mM Li2SO4, 200 nM HiDapE + 10× dye
[13] = 50 mM Li2SO4, 200 nM HiDapE + 10× dye
[14] = 60 mM Li2SO4, 200 nM HiDapE + 10× dye
[15] = 70 mM Li2SO4, 200 nM HiDapE + 10× dye

Chain of AbDapE-SeMet (A3M8H2 whole entry): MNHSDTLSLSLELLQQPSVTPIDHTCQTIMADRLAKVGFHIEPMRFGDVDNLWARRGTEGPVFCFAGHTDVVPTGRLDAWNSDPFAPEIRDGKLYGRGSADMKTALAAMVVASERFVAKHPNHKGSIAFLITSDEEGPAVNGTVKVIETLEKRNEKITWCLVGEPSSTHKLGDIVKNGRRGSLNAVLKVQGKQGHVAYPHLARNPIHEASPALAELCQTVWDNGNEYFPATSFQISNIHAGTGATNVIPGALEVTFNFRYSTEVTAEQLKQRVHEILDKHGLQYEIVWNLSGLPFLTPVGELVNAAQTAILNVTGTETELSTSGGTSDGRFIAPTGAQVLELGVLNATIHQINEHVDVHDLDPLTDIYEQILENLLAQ
T1 sequence (A3M8H2 whole entry): as above

## O=S(=O)([O-])[O-].[Li+].[Li+] [Lithium sulfate]
AbDapE-SeMet; 0.001 mM Li2SO4
  Tm AbDapE-SeMet: 64.2 ± 0.7 °C
AbDapE-SeMet; 0.005 mM Li2SO4
  Tm AbDapE-SeMet: 64.1 ± 0.3 °C
AbDapE-SeMet; 0.1 mM Li2SO4
  Tm AbDapE-SeMet: 64.0 ± 0.2 °C
AbDapE-SeMet; 0.5 mM Li2SO4
  Tm AbDapE-SeMet: 64.9 ± 0.1 °C
AbDapE-SeMet; 1 mM Li2SO4
  Tm AbDapE-SeMet: 64.7 ± 0.5 °C
AbDapE-SeMet; 5 mM Li2SO4
  Tm AbDapE-SeMet: 65.2 ± 0.1 °C
AbDapE-SeMet; 10 mM Li2SO4
  Tm AbDapE-SeMet: 65.0 ± 0.3 °C
AbDapE-SeMet; 50 mM Li2SO4
  Tm AbDapE-SeMet: 63.1 ± 0.1 °C
AbDapE-SeMet; 70 mM Li2SO4
  Tm AbDapE-SeMet: 61.8 ± 0.1 °C
AbDapE [1]; 0.001 mM Li2SO4
  Tm1 AbDapE: 41.4 ± 0.1 °C
  Tm2 AbDapE: 63.1 ± 0.1 °C
AbDapE [1]; 0.005 mM Li2SO4
  Tm1 AbDapE: 41.8 ± 0.2 °C
  Tm2 AbDapE: 62.8 ± 0.2 °C
AbDapE [1]; 0.1 mM Li2SO4
  Tm1 AbDapE: 41.6 ± 0.1 °C
  Tm2 AbDapE: 62.2 ± 0.1 °C
AbDapE [1]; 0.5 mM Li2SO4
  Tm1 AbDapE: 41.7 ± 0.1 °C
  Tm2 AbDapE: 63.1 ± 0.1 °C
AbDapE [1]; 1 mM Li2SO4
  Tm1 AbDapE: 41.3 ± 0.1 °C
  Tm2 AbDapE: 63.0 ± 0.1 °C
AbDapE [1]; 5 mM Li2SO4
  Tm1 AbDapE: 41.6 ± 0.1 °C
  Tm2 AbDapE: 61.5 ± 0.2 °C
AbDapE [1]; 10 mM Li2SO4
  Tm1 AbDapE: 41.5 ± 0.1 °C
  Tm2 AbDapE: 60.4 ± 0.1 °C
AbDapE [1]; 30 mM Li2SO4
  Tm1 AbDapE: 42.2 ± 0.2 °C
  Tm2 AbDapE: 59.1 ± 0.2 °C
AbDapE [1]; 50 mM Li2SO4
  Tm1 AbDapE: 42.1 ± 0.1 °C
  Tm2 AbDapE: 58.3 ± 0.1 °C
AbDapE [1]; 60 mM Li2SO4
  Tm1 AbDapE: 42.4 ± 0.2 °C
  Tm2 AbDapE: 57.5 ± 0.1 °C
AbDapE [1]; 70 mM Li2SO4
  Tm1 AbDapE: 42.4 ± 0.3 °C
  Tm2 AbDapE: 56.7 ± 0.2 °C
AbDapE [2]
  Mode of inhibition of AbDapE: competitive inhibitors
HiDapE [3]; [5]
  Tm1 HiDapE: 51.7 ± 0.3 °C
  Tm2 HiDapE: 75.6 ± 0.3 °C
HiDapE [3]; [6]
  Tm1 HiDapE: 51.4 ± 0.2 °C
  Tm2 HiDapE: 76.2 ± 0.5 °C
HiDapE [3]; [7]
  Tm1 HiDapE: 52.7 ± 0.4 °C
  Tm2 HiDapE: 76.1 ± 0.6 °C
HiDapE [3]; [8]
  Tm1 HiDapE: 51.2 ± 0.7 °C
  Tm2 HiDapE: 78.3 ± 0.1 °C
HiDapE [3]; [9]
  Tm1 HiDapE: 50.7 ± 0.2 °C
  Tm2 HiDapE: 77.8 ± 0.1 °C
HiDapE [3]; [10]
  Tm1 HiDapE: 51.2 ± 0.6 °C
  Tm2 HiDapE: 77.7 ± 0.1 °C
HiDapE [3]; [11]
  Tm1 HiDapE: 51.2 ± 0.6 °C
  Tm2 HiDapE: 77.4 ± 0.1 °C
HiDapE [3]; [12]
  Tm1 HiDapE: 52.6 ± 0.5 °C
  Tm2 HiDapE: 74.6 ± 0.3 °C
HiDapE [3]; [13]
  Tm1 HiDapE: 53.3 ± 0.5 °C
  Tm2 HiDapE: 75.9 ± 0.1 °C
HiDapE [3]; [14]
  Tm1 HiDapE: 53.3 ± 0.3 °C
  Tm2 HiDapE: 73.8 ± 0.1 °C
HiDapE [3]; [15]
  Tm1 HiDapE: 54.4 ± 0.5 °C
  Tm2 HiDapE: 76.6 ± 0.1 °C
HiDapE [3]; read-out: Ki (HiDapE, thermal shift), Tm vs log [concentration], derived Van't Hoff equation, 200 nM HiDapE + 10× dye
  Ki: 18.4 mM
HiDapE [3]; thermal shift assays
  Effect on stability (Tm) of HiDapE, in words: stabilize HiDapE
HiDapE [4]
  IC50: 13.8 mM
